# Screening results deposited in PubChem BioAssay by SRMLSC.
# The full list was thinned out, with hits kept by preference.
# bCat KO growth – beta-catenin-lacking colon tumor cell growth suppression; HCT116 beta-catenin knockout viability, CellTiter-Glo, 60 h; hits give low values; viability, % at 10 µM; 1.5% of 140,000 active; AID 818;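 active = viability at or under a set limit, the compound median less 4 SD, cut at about 6% in these data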
# H69AR inhibit – growth inhibitors of human H69AR lung tumor cells | 6% of 85,000 active | viability, % at 10 µM | H69AR lung tumor viability, ATP luminescence, 72 h; hits give low values;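 active = viability at or below 40%; inactive = viability above 40%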;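 note: multidrug resistant small cell line overexpressing MRP-1 efflux transporter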
# HUVEC prolif 384 – inhibitors of human endothelial cell proliferation. HUVEC proliferation, CellTiter-Glo luminescence, 72 h; hits give low values. 1.1% of 86,000 active. viability, % at 10 µM (by protocol). AID 648;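 active = viability at or below 30%; inactive = viability above 30%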
# PTEN del growth – PTEN-deleted cell growth suppression; HCT116 PTEN-null viability, CellTiter-Glo, 60 h; hits give low values; viability, % at 10 µM; 1.2% of 140,000 active;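 active = viability at or below a set limit, 4 SD under the median of all tested compounds, cut at about 3.7% in these data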;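 note: PTEN knockout HCT116 line with beta catenin targeted HCT116 as companion control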
# Fibroblast inh – blocks proliferation of human lung fibroblasts | LL 47 human lung fibroblast viability, ATP luminescence; hits give low values | viability, % at 10 µM | 1.1% of 85,000 active | AID 719;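 active = viability at or below 50% in the single dose screen; inactive = viability above 50%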;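 note: compound exposure lasted 72 h before the ATP readout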
#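 Benchmarks: Cell-only wells, no compound | Test system: LL 47 human lung fibroblasts, passage 12 or lower | Input: 1,150 cells/well | Measured by: CellTiter-Glo luminescence measuring cellular ATP | Medium: IMEM, 15% FBS supplement | Schedule: Overnight attachment after seeding, then 72 h compound exposure at 37 °C | Doses: Compound addition at 0.1% DMSO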
# Numbers stand for hits; – = inactive; · = no result given.
SMILES,bCat KO growth,H69AR inhibit,HUVEC prolif 384,PTEN del growth,Fibroblast inh
CCC(O)CNC(=O)NC(=C(Cl)Cl)c1ccc(C)c(F)c1 (stereo not drawn),–,·,·,–,·
CC1(C)Cc2c(c(-c3ccco3)nc3sc4c(NCCN5CCOCC5)ncnc4c23)CO1,1.6,·,·,1.4,·
CCN(CC)C(=O)/C(=C\c1cccc([N+](=O)[O-])c1)NC(=O)c1ccco1,–,·,·,–,·
c1ccc2c(-c3nnc(SCc4cn5ccccc5n4)o3)c[nH]c2c1,–,–,–,–,–
CCN(CC)S(=O)(=O)c1ccc(-c2nnc(SCc3nnc(-c4ccc(C)cc4)o3)o2)cc1,–,3.3,–,–,–
N=C1S/C(=C\c2ccc(-c3cccc(Cl)c3)o2)C(=O)N1c1nccs1,5.4,·,·,2.9,·
Cc1ccc(-c2nc(-c3cccnc3)sc2CC(=O)Nc2ccc3nc(C)sc3c2)cc1,–,·,·,–,·
O=C(NC(=S)NCCC1=CCCCC1)c1cncc(Br)c1,–,·,·,–,·
CC(=NC(C)C)C1=C(O)C(C)OC1=O (stereo not drawn),–,·,·,–,·
O=C(NNC(=S)Nc1ccc(Cl)cc1Cl)C1CC1,–,·,·,–,·
COc1ccccc1-c1cc(C(=O)Nc2cc(C)nn2-c2ccccc2)no1,–,27,–,–,–
Cc1cc(C)n(-c2nc(SCCN(C)C)c3c4c(sc3n2)CCCC4)n1,3.0,2.7,2.3,2.0,3.0
CCOC(=O)NC1(NC2CCCCC2)Oc2ccccc2O1,–,21,–,–,·
O=C1CC(c2ccccc2)n2nc(NC(=O)c3ccccc3)nc2N1 (stereo not drawn),–,·,·,–,·
CCCCCCc1cc2cc(C(=O)Nc3ccccc3OC)c(=O)oc2cc1O,–,·,·,–,·
Cc1ccc(Nc2ncccc2C(N)=O)cc1[N+](=O)[O-],–,·,·,–,·
O=C(c1cc2nc(-c3ccccc3)cc(-c3ccccc3)n2n1)N1CCN(C(=O)c2ccco2)CC1,–,25,–,–,–
N#CC(c1cccc(Cl)c1)c1ccc2c(C(F)(F)F)cc(C(F)(F)F)nc2n1 (stereo not drawn),0.8,4.3,14,1.0,20
CC(C)(C)c1nn(-c2ccccc2)c2[nH]c(=O)c(CNCc3ccc4c(c3)OCO4)cc12,–,1.1,4.6,–,–
CCn1c(C)nc2cc(C(=O)n3cc(C(=O)c4ccccc4O)cn3)ccc21,–,·,·,–,·
COC(=O)c1[nH]c2cc(OC)ccc2c1NC(=O)c1nonc1C,–,30,–,–,–
C=CCOc1nc2c(c(=O)n(C)c(=O)n2C)n1Cc1ccccc1Cl,–,37.6,–,–,–
COc1ccccc1C1CC(=O)Nc2cc3c(cc21)OCCO3 (stereo not drawn),–,22,–,–,–
CCOC(=O)c1[nH]c(C)c(C(=O)Nc2cc(OC)ccc2OC)c1C,–,28,–,–,–
COCCNC(=O)c1cc(-c2ccccc2OC)on1,–,36,–,–,–
SMILES,bCat KO growth,H69AR inhibit,HUVEC prolif 384,PTEN del growth,Fibroblast inh
COc1ccc(CCNC(=O)Cn2nnc(-c3ccccc3F)n2)cc1OC,–,–,–,–,–
COc1ccc2nc(Nc3sc4c(c3C(N)=O)CCCC4)sc2c1,–,·,·,–,·
O=C(/C=C/c1ccc2c(c1)OCO2)Nc1nc(-c2ccc(F)cc2F)cs1,5.8,·,·,–,·
CCOC(=O)C(C)(C)N(Cc1ccc(Cl)cc1)S(=O)(=O)c1ccc(Cl)c([N+](=O)[O-])c1,1.1,·,·,1.6,·
N=c1c2c(-c3ccccc3)c(-c3ccccc3)n(Cc3ccco3)c2ncn1CCO,1.4,17,–,1.7,–
O=C(OCn1ncc(Cl)c(Cl)c1=O)c1ccccc1Cl,3.9,·,·,–,·
COc1ccc(-c2oc(NC(=O)CCl)c(C#N)c2-c2ccc(OC)cc2)cc1,5.8,1.8,4.3,–,26
COc1ccccc1N1CCN(CC(=O)c2c(C)n(C)c3ccccc23)CC1,–,–,–,–,–
CCOc1ccccc1NC(=O)C(=O)/C=C(\O)c1cc(OC)ccc1OC,–,8.4,–,–,–
C=CCN(CC=C)S(=O)(=O)c1ccc2nc(NC(=O)C3CCCO3)sc2c1 (stereo not drawn),–,·,·,–,·
Cc1ccc(-c2nnc(N3CCN(C(=O)CSc4ncn[nH]4)CC3)c3ccccc23)cc1,–,–,–,–,2.9
Cc1cc(C)c2nc(NNC(=O)c3ccc(S(=O)(=O)N4CCc5ccccc5C4)cc3)sc2c1,4.0,·,·,–,·
C[C@@H](NC(=O)c1coc(=O)c(Br)c1)c1ccccc1,–,3.7,–,–,–
Cn1c(=O)c2ncn(CC(=O)N/N=C/c3ccco3)c2n(C)c1=O,–,·,·,–,·
COc1ccc(CCNC(=O)CC2SC(=NCCc3ccccc3)NC2=O)cc1 (stereo not drawn),–,·,·,–,·
C/C(=N\Nc1cc(-c2ccccc2)nc(-c2ccccc2)n1)c1ccc(O)c(C)c1,–,·,·,2.0,·
Cc1ccccc1Cn1ccc(NC(=O)c2nn(C)cc2[N+](=O)[O-])n1,3.8,·,·,2.1,·
CCn1c(CNC(=O)c2ccco2)nnc1SCC(=O)Nc1ccc(Br)cc1F,–,–,–,–,–
C=CCOC(=O)c1c(C)nc2cc3c(cc2c1C)OCO3,–,·,·,–,·
Cc1ccc(S(=O)(=O)/N=C2/C=C(Sc3ncn[nH]3)C(=O)c3ccccc32)c(C)c1,1.9,·,·,2.8,·
Cn1cc(C(=O)c2ccc(Cl)cc2Cl)cc1C(=O)O,–,·,·,–,·
O=C(Nc1ccc(Cl)c(Cl)c1)Nc1ccc(Br)cc1F,4.9,·,·,–,·
COc1ccccc1Nc1nc(N)nc(-c2oc3ccccc3c2C)n1,–,–,–,–,–
CCc1nc(Sc2nnnn2-c2ccccc2)c2c3c(sc2n1)CCCC3,4.9,·,·,3.1,·
Cc1cc(C2(c3ccc(O)c(C)c3)C(=O)Nc3ccccc32)ccc1O,1.1,·,·,1.5,·
SMILES,bCat KO growth,H69AR inhibit,HUVEC prolif 384,PTEN del growth,Fibroblast inh
CN(/N=C\c1ccc(O)c(O)c1)c1nc(-c2ccccc2)cc(-c2ccccc2)n1,–,·,·,–,·
CCn1c(=N)n(CC(O)COc2cccc(C)c2)c2ccccc21 (stereo not drawn),–,–,–,–,–
COc1ccccc1NC(=O)Cn1nc(-c2ccc(Cl)cc2)c2ccccc2c1=O,–,35.2,–,–,–
O=C(NNC(=O)c1ccccc1Br)c1ccc(SCC2CCCO2)c([N+](=O)[O-])c1 (stereo not drawn),–,–,–,–,–
COc1ccc(C(c2nnnn2C2CCCC2)N2CCC(C)CC2)c(OC)c1 (stereo not drawn),–,–,–,–,–
CCc1ccc2c(c1)C1(C(=O)N2)N2CCCC2C(C(=O)c2ccc3ccccc3c2)C12C(=O)Nc1ccccc12 (stereo not drawn),1.3,·,·,1.1,·
COc1ccc(-c2cc(C#N)nc(N3CCN(C)CC3)n2)cc1,–,·,·,–,·
COC(=O)c1[nH]c2ccc(Br)cc2c1NC(=O)C(C)N1CCN(C2CCCCC2)CC1 (stereo not drawn),–,15,29,3.2,25
c1ccc(-c2cn3nc(-c4ccccc4)sc3n2)cc1,·,–,–,·,–
CC(=O)C(C(C)=O)c1c(Cl)c(O)c(O)c2c(C(=O)c3ccccc3)coc12,–,1.6,–,–,47
CC(C)(C)c1cccc(/C=N/O)c1O,–,–,–,·,–
O=C(Oc1c(Cl)cc(Cl)c2cccnc12)N1CCCCC1,–,–,–,–,–
c1ccc(CN2CCC(Nc3nc(-c4ccccc4)nc4ccccc34)CC2)cc1,1.6,2.1,4.0,1.6,5.4
Oc1c(C(c2cccs2)N2CCN(c3ccccc3)CC2)ccc2cccnc12 (stereo not drawn),3.0,·,·,–,·
Cc1ccc(NS(=O)(=O)c2cc(-c3n[nH]c(=O)c4ccccc34)ccc2C)cc1,–,·,·,–,·
